Compound activity (PubChem)
The list is not random: actives were taken first. Their share in the collection is about 2.8%.
Measles CPE = compounds protecting cells from measles virus cytopathic effect, primary screen, measles RdRp inhibitor project, single point, MLSMR library, absorbance. 140,000 compounds, 1.5% hits. protection (pct of control), % at 4 µM. Measles virus-infected cells, CPE protection; in the data active = protection mostly above about 24%, no sharp cut-off; inactive = mostly below about 26%
NPY-Y1 antag = NPY-Y1 receptor antagonists, primary screen, cell-based; Neuropeptide Y receptor type 1 (Homo sapiens), P25929; HEK293-CNG Y1 cells, membrane potential fluorescence; NPY at EC95, then isoproterenol; inhibition, % at 3.6 µM; 200,000 compounds, 1% hits;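 active = inhibition above the campaign mean inhibition of all tested compounds plus 3 SD, cut at about 20% in these data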
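Test system: HEK293 cells co-expressing NPY Y1 receptor and cyclic-nucleotide gated channel; Also added: NPY (25 nM), isoproterenol (1 µM), Ro 20-1724 (25 µM); Compound dosing: one concentration, 3.6 µM, in 0.4% DMSO; Timing: dye 3 h, compound 60 min room temperature, stimulation 45 min; Technique: Membrane-potential fluorescent dye readout.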
MDM2 E3 inh = MDM2-luciferase reporter signal enhancers, primary screen, MDM2 E3 ligase inhibitor project, cell-based, luminescence, 1536-well; E3 ubiquitin-protein ligase Mdm2 (Homo sapiens), Q00987; cell-based MDM2 ubiquitination luciferase reporter, 2 h; 0 = plate control, 100 = twice control, blank-subtracted; signal enhancement, % at 5 µM; 210,000 compounds, 0.11% hits;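 active = signal enhancement of 30% or more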;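 also: luminescence tracks abundance of the self-degrading MDM2-luciferase fusion protein; higher signal means inhibition of MDM2 E3 ligase activity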
Target sequence (Q00987 whole entry, looked up, the tested form may be a part): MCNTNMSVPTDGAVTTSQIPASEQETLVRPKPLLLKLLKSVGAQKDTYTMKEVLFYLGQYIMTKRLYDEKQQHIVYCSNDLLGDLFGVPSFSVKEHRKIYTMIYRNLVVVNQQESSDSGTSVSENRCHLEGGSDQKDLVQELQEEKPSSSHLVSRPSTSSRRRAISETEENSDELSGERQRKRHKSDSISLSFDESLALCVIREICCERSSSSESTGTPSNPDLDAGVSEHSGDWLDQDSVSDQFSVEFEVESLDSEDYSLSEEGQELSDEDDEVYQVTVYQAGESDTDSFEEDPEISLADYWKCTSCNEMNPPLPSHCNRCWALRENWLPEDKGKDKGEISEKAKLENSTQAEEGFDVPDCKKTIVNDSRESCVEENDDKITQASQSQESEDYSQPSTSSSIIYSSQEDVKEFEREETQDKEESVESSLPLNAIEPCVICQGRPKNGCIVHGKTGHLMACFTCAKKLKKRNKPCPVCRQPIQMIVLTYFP
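Test system: stable mammalian line carrying autodegrading MDM2–luciferase fusion reporter; quantity: 2000 cells in each well; times: 4 h cell settling then 2 h compound exposure, 37 °C; detection: luminescence with SteadyLite reagent, 15 min at room temperature; evaluation: percent signal gain over controls, blank-subtracted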
NPY1 pot ag = NPY-Y1 receptor potentiators or agonists, primary screen, cell-based. NPY-Y1 expressing cells, potentiator/agonist activation. 220,000 compounds, 0.37% hits. Neuropeptide Y receptor type 1 (Homo sapiens), P25929. activation, % at 3.6 µM; in the data active = activation above about 33%, passing the limit was not always enough;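 also: cells stimulated with NPY at EC10 then isoproterenol at EC100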
NPY-Y2 PAM-ag = NPY-Y2 potentiators or agonists, primary screen, cell-based. Neuropeptide Y receptor type 2 (Homo sapiens), P49146. cells expressing NPY-Y2, potentiator/agonist read-out. activation, % at 3.6 µM. 220,000 compounds, 0.45% hits. AID 1359, 2008; in the data active = activation above about 27%;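 also: cells stimulated with NPY near EC25 plus isoproterenol at EC100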
NPY Y2 blocker = NPY-Y2 receptor antagonists, primary screen, cell-based. inhibition, % at 2.7 µM. 140,000 compounds, 0.99% hits. Neuropeptide Y receptor type 2 (Homo sapiens), P49146. AID 793, 2007. NPY-Y2 expressing cells, antagonist mode; in the data active = inhibition above about 17%
Each line names hits and unclear results; the compound was inactive in the other large screens.

O=c1[nH]c(=S)[nH]c(O)c1N=Nc1ccc(-c2ccccc2)cc1[N+](=O)[O-]	none (no result: Measles CPE, NPY Y2 blocker)
Cc1ccc(-n2c(C)cc(C(=O)COC(=O)C3=NNC(=O)CC3)c2C)cc1	Measles CPE 29
CCOc1ccc(NC(=O)Nc2ccc3c(c2)N(C)C(=O)CS3)cc1	Measles CPE 41
COC(=O)/C(=C/c1cn(C)c2ccccc12)[N+](=O)[O-]	none
COc1ccc2c(c1OC)C(=O)N1c3ccccc3C(=O)N(c3ccccc3)C21 (stereo unspecified)	NPY Y2 blocker 23
COc1cc2c(cc1OC)CN(C(=O)c1ccccc1C(=O)O)CC2	Measles CPE 60
CN(C)c1ccc(/C=C/c2cc[n+](C)cc2)cc1	Measles CPE 49.4
O=C(NCC(c1cccs1)N1CCOCC1)c1ccccc1NS(=O)(=O)c1ccc(Cl)c([N+](=O)[O-])c1 (stereo unspecified)	none
COC(=O)c1nc(NC(=O)c2ccc(Br)cc2)n[nH]1	none
Cc1ccccc1/C=N/NC(=O)Cn1cnc([N+](=O)[O-])n1	NPY1 pot ag 111
CCCC(=O)Nc1nc(-c2ccc3c(c2)CCN3S(C)(=O)=O)cs1	none
O=C1/C(=C/c2cccnc2)CC/C1=C\c1cccnc1	none (no result: Measles CPE, NPY Y2 blocker)
O=C(c1cnccn1)N(Cc1cccs1)C1(C(=O)NC2CCCCC2)CCCCC1	NPY-Y1 antag 38, NPY Y2 blocker 21
O=C(Cc1ccccc1F)Nc1nc(-c2cccs2)cs1	Measles CPE 56.5
O=C(NC(=S)Nc1ccccc1)c1ccc(-c2ccccc2)cc1	none
N=c1c2c(ncn1Cc1ccco1)Oc1ccc3ccccc3c1C2c1ccccc1 (stereo unspecified)	NPY-Y1 antag 39, NPY Y2 blocker 33
CC(Nc1nc(N2CCCCC2)nc2ccccc12)c1ccccc1 (stereo unspecified)	NPY-Y1 antag 46, NPY Y2 blocker 45
CCN(CC)S(=O)(=O)c1ccc(-n2cnnn2)c(C)c1	Measles CPE 48
CN(C)CCCNc1ccc(S(N)(=O)=O)cc1[N+](=O)[O-]	none
CCCCOn1c(C)c(C(=O)OCC)c2c3nonc3ccc21	NPY-Y1 antag 67.2, NPY Y2 blocker 23.4 (no result: Measles CPE, MDM2 E3 inh)
Cn1cc(Br)c(C(=O)NC2CCCCC2)n1	none
O=C(/C=C/c1ccc([N+](=O)[O-])cc1)Nc1cccnc1	none
CC(=O)N1c2ccccc2N(Cc2ccc(C)cc2C)C(=O)C1(C)C	none (no result: NPY-Y1 antag, NPY1 pot ag, NPY-Y2 PAM-ag, NPY Y2 blocker)
CCC(C)c1ccc(NC(=S)NCc2ccccc2OC)cc1 (stereo unspecified)	none (no result: Measles CPE, NPY Y2 blocker)
CCc1ccccc1NS(=O)(=O)c1ccc2c(c1)NC(=O)CC(=O)N2	Measles CPE 36.8
Cc1ccccc1NC(=S)NC(NC(=O)COc1ccccc1)C(Cl)(Cl)Cl (stereo unspecified)	none
N#C/C(=C(/O)CN1CCN(c2ccccc2F)CC1)c1nc(-c2ccc(Cl)cc2)cs1	none
COc1ccc(CNC(=O)COC(=O)c2ccccn2)cc1	none (no result: Measles CPE, NPY Y2 blocker)
CS(=O)(=O)N1CCc2cc(-c3csc(NC(=O)Cc4ccccc4)n3)ccc21	Measles CPE 117.7
S=C(Nc1ccccc1)Nc1nc2ccccc2n1CCOc1ccccc1	Measles CPE 25.9
CCOC(=O)C1CCN(C(c2cccnc2)c2c(NC(=O)c3ccco3)sc(C)c2C)CC1 (stereo unspecified)	Measles CPE 67
CC(C)(C)C(=O)/C=c1\s/c(=C\c2ccc(-c3ccc([N+](=O)[O-])cc3)o2)c(=O)n1CC(=O)NC(N)=O	none (no result: Measles CPE, NPY Y2 blocker)
O=C(NCc1ccccc1)c1cccc(Br)n1	Measles CPE 44 (no result: MDM2 E3 inh)
Cc1ccc(NC(=O)C(NC2CCCC2)c2ccccc2)cc1Cl (stereo unspecified)	none (no result: Measles CPE, NPY Y2 blocker)
CC1CCCCC1NC1=NCCCS1 (stereo unspecified)	none (no result: Measles CPE, NPY Y2 blocker)
CCC(C)NC(=O)c1cc(CC(C)C)on1 (stereo unspecified)	Measles CPE 53.7
Cc1ccccc1Nc1nc(-c2cccnc2)nc2ccccc12	none (no result: Measles CPE, NPY Y2 blocker)
CCC1CCCCN1C(=S)Nc1ccc(OC(F)F)cc1 (stereo unspecified)	none (no result: Measles CPE)
C/C(=N\Nc1nc2ccccc2s1)c1ccc2c(c1)OCO2	NPY-Y1 antag 35, NPY Y2 blocker 31
O=C(CSc1ccccc1C(=O)O)NCc1ccco1	none
c1ccc2oc(-c3ccc(Nc4nc(N5CCCC5)nc(N5CCOCC5)n4)cc3)nc2c1	none (no result: Measles CPE, NPY Y2 blocker)
CC(C)(C)NC(=O)c1nn(Cc2ccccc2)c(=O)c2ccccc12	none (no result: Measles CPE, NPY Y2 blocker)
Cc1ccc(C(=O)Nc2ccccc2C(=O)N2CCOCC2)cc1[N+](=O)[O-]	none
Cc1ccccc1C(=O)NC1CCN(CC(=O)Nc2c(C)cccc2C)CC1	Measles CPE 39
Cc1n(-c2ccccc2)c2ccc(Cl)cc2[n+]1CCO	none (no result: Measles CPE, NPY Y2 blocker)
O=C(CN1CCC(NC(=O)Nc2ccccc2-c2ccccc2)CC1)NCc1ccco1	none
Cc1ccc(NS(=O)(=O)c2ccc(OCC(=O)NCc3ccco3)cc2)cc1	Measles CPE 53
N#CCC(=O)Nc1ccc(C(=O)Nc2cccc(S(N)(=O)=O)c2)cc1	none (no result: Measles CPE, NPY-Y1 antag, NPY Y2 blocker)
O=C(c1ccc(Br)cc1)c1sc(N2CCOCC2)nc1-c1ccccc1	none (no result: Measles CPE, NPY Y2 blocker)
CC(C)Oc1ccc2ccccc2c1C=O	Measles CPE 24
COC(=O)C/C=C/[C@@H](C)[C@@H](/C=N/OC[C@H]1O[C@H](c2ccccc2)C=C[C@@H]1Oc1ccc(OC)cc1)OC	NPY-Y1 antag 25, NPY Y2 blocker 19 (no result: MDM2 E3 inh)
O=C(c1cccc(C(F)(F)F)c1)c1c[nH]c(C(=O)NCCCN2CCOCC2)c1	none (no result: Measles CPE, NPY Y2 blocker)
O=C(Nc1ccccc1C(=O)OCC(=O)c1c[nH]c2ccccc12)c1ccco1	none
Cc1cc2c(OCC(O)CN3CCCCC3)cccc2[nH]1 (stereo unspecified)	NPY1 pot ag 110, NPY-Y2 PAM-ag 101 (no result: Measles CPE, NPY Y2 blocker)
Cc1cc2cc(C=C(C#N)C#N)c(Cl)nc2cc1C	none
CCN(CC)CCNC(=O)c1ccc(NC(=O)c2ccc(F)cc2F)cc1	none (no result: Measles CPE, NPY Y2 blocker)
Cc1nn(-c2ccccc2)c(Cl)c1/C=C1\N=C(c2ccccc2)OC1=O	none (no result: Measles CPE, MDM2 E3 inh)
CC(C)(c1ccccc1)c1ccc(OCC(O)CNC2CCN(Cc3ccccc3)CC2)cc1 (stereo unspecified)	NPY-Y1 antag 21 (no result: Measles CPE, NPY Y2 blocker)
COc1ccc(-c2noc(COc3ccc4c(c3)OCO4)n2)cc1OC	NPY-Y1 antag 26
OC(COc1cccc2ccccc12)CN1CCCC1 (stereo unspecified)	NPY1 pot ag 99, NPY-Y2 PAM-ag 94 (no result: MDM2 E3 inh)
C=CCNC(=O)c1onc(CSc2cccc3ccccc23)c1C(=O)O	none
